Results taken from ChEMBL document CHEMBL4431335, “Synthesis and trypanocidal activity of novel benzimidazole derivatives” (Bioorg Med Chem Lett, 2016).

Columns and labels:
[1] = biological target: Triosephosphate isomerase, glycosomal (Trypanosoma cruzi) (UniProt P52270); assay: Inhibition of recombinant Trypanosoma cruzi triosephosphate isomerase assessed as reduction of DHAP at 100 uM after 2 hrs by measuring NADH consumption by alpha-glycerolphosphate dehydrogenase coupled assay
In short: (§1)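 Recombinant TIM (T. cruzi or human) at 5 µg/mL was preincubated with compound at 36 °C in 100 mM triethanolamine, 10 mM EDTA, pH 7.4, with compound dissolved in 10% DMSO. After 2 h, 1 µL was transferred into 1 mL of activity mix. Activity was measured as NADH consumed by α-glycerolphosphate dehydrogenase reducing DHAP. Controls were enzyme alone, substrate alone, and enzyme plus DMSO.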

[2] = Solubility of the compound in DMSO at 200 uM; format: physicochemical
[3] = biological target: Triosephosphate isomerase, glycosomal (Trypanosoma cruzi) (UniProt P52270); assay: Inhibition of recombinant Trypanosoma cruzi triosephosphate isomerase assessed as reduction of DHAP at 200 uM after 2 hrs by measuring NADH consumption by alpha-glycerolphosphate dehydrogenase coupled assay; in short: as §1
[4] = Cytotoxicity against mouse J774 cells assessed as decrease in cell viability after 24 hrs by resazurin assay; format: cell-based
In short: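 Mouse J774 macrophages were grown in DMEM with 10% FBS and treated with a range of compound concentrations for 24 h at 37 °C, 5% CO₂, with final DMSO below 1%. Untreated cells served as controls. Resazurin was added for 3 h and fluorescence was read (535/590 nm). Cytotoxicity was scored as % metabolic reduction versus untreated cells, and CC50 was derived.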

Trypanosoma cruzi [5] = assay: Antitrypanosomal activity against epimastigote forms of Trypanosoma cruzi INC-5 isolated from chagas disease patient after 24 hrs by resazurin dye based spectrophotometric analysis; format: functional, organism-based; conditions: INC-5, 24 h
In short: (§2)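 Epimastigotes at 1 × 10⁵/ml were exposed to compound for 24 h at 28 °C. Compounds were taken from 10 mg/mL DMSO stocks and diluted in sterile water, with final DMSO at most 1%. Concentrations were […], with DMSO-treated parasite controls. Viability was read by resazurin fluorescence (535/590 nm). Runs were in duplicate and IC50 was derived.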

[6] = biological target: Triosephosphate isomerase, glycosomal (Trypanosoma cruzi, UniProt P52270); assay: Inhibition of recombinant Trypanosoma cruzi triosephosphate isomerase assessed as reduction of DHAP after 2 hrs by measuring NADH consumption by alpha-glycerolphosphate dehydrogenase coupled assay; in short: as §1
Chain of Triosephosphate isomerase, glycosomal (P52270 whole entry): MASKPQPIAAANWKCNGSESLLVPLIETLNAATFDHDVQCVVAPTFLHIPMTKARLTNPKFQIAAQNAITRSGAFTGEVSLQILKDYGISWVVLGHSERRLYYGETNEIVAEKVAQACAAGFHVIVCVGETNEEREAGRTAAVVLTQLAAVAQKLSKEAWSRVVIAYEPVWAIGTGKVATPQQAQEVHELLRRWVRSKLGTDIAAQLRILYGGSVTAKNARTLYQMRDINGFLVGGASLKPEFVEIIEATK

Trypanosoma cruzi [7] = assay: Antitrypanosomal activity against epimastigote forms of Trypanosoma cruzi NINOA isolated from chagas disease patient after 24 hrs by resazurin dye based spectrophotometric analysis; format: functional, organism-based; in short: as §2
[8] = biological target: Triosephosphate isomerase (Homo sapiens) (UniProt P60174); assay: Inhibition of recombinant human triosephosphate isomerase assessed as reduction of DHAP at 200 uM after 2 hrs by measuring NADH consumption by alpha-glycerolphosphate dehydrogenase coupled assay; in short: as §1
Chain of Triosephosphate isomerase (Homo sapiens) (P60174 whole entry): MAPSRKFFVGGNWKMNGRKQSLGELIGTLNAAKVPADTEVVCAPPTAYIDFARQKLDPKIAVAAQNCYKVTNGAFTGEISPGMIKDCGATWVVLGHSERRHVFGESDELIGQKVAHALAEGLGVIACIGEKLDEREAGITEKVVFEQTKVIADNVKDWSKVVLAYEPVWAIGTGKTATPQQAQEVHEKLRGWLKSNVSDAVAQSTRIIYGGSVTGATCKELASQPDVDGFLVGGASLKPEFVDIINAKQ

[9] = biological target: Triosephosphate isomerase (Homo sapiens) (UniProt P60174); assay: Inhibition of recombinant human triosephosphate isomerase assessed as reduction of DHAP at 100 uM after 2 hrs by measuring NADH consumption by alpha-glycerolphosphate dehydrogenase coupled assay; in short: as §1

Chain of Triosephosphate isomerase, glycosomal (Trypanosoma cruzi) (P52270 whole entry): as the sequence (P52270 whole entry) above

| inhibition [1] [%] | solubility [2] | inhibition [3] [%] | IC50 (Trypanosoma cruzi [5]) [µM] | IC50 (Trypanosoma cruzi [7]) [µM] | Compound | CC50 at 24 h [4] [µM] | also measured |
| --- | --- | --- | --- | --- | --- | --- | --- |
| 0 | Insoluble |  |  |  | COC(=O)c1cc2nc(SCC(=O)Nc3cccc(C(N)=O)n3)[nH]c2cc1Cl |  |  |
| 21 | Insoluble |  |  |  | COC(=O)c1cc2nc(SCC(=O)Nc3cccc(Cl)n3)[nH]c2cc1Cl |  |  |
| 4 | Insoluble |  |  |  | COC(=O)c1cc2nc(SCC(=O)Nc3ccc(OC)cn3)[nH]c2cc1Cl |  |  |
|  |  | 52 |  |  | COC(=O)c1ccc2nc(SCC(=O)Nc3ncc([N+](=O)[O-])s3)[nH]c2c1 |  |  |
|  |  | 0 |  |  | COC(=O)c1cc2nc(SCC(=O)Nc3ncccn3)[nH]c2cc1Cl |  |  |
|  |  | 59 | 48.9 | 120 | COC(=O)c1cc2nc(SCC(=O)Nc3nccs3)[nH]c2cc1Cl | 104 | IC50 [6]: 223 µM; inhibition [8]: 0% |
|  |  | 10 |  |  | COC(=O)c1cc2nc(SCC(=O)Nc3ccccn3)[nH]c2cc1Cl |  |  |
|  |  | 33 |  |  | COC(=O)c1cc2nc(SCC(=O)Nc3ccccc3)[nH]c2cc1Cl |  |  |
|  |  | 68 | 28.7 | 98.8 | COC(=O)c1cc2nc(SCC(=O)Nc3cnccn3)[nH]c2cc1Cl | 135 | IC50 [6]: 82 µM; inhibition [8]: 6% |
| 0 | Insoluble |  |  |  | COC(=O)c1cc2nc(SCC(=O)Nc3ccc([N+](=O)[O-])cn3)[nH]c2cc1Cl |  |  |
| 65 | Insoluble |  | 186 | 57 | COC(=O)c1cc2nc(SCC(=O)Nc3ccc(Cl)cc3)[nH]c2cc1Cl | 90.4 | inhibition [9]: 0% |
|  |  | 69 | 42.5 | 95.4 | COC(=O)c1cc2nc(SCC(=O)Nc3ncc([N+](=O)[O-])s3)[nH]c2cc1Cl | 84.9 | IC50 [6]: 77 µM; inhibition [8]: 15% |
|  |  |  | 50.8 | 89.8 | CC1CS(=O)(=O)CCN1/N=C/c1ccc([N+](=O)[O-])o1 (centres undefined) [NIFURTIMOX] | 132 |  |
| 0 | Insoluble |  |  |  | COC(=O)c1cc2nc(SCC(=O)Nc3cccc(C)n3)[nH]c2cc1Cl |  |  |
|  |  | 48 |  |  | O=C(CSc1nc2cc(Oc3cccc4ccccc34)c(Cl)cc2[nH]1)Nc1ncc([N+](=O)[O-])s1 |  |  |
| 41 | Insoluble |  | 95 | 124 | COC(=O)c1cc2nc(SCC(=O)Nc3ccc(Cl)cn3)[nH]c2cc1Cl | 82.7 | inhibition [9]: 0% |
|  |  | 33 |  |  | COC(=O)c1cc2nc(SCC(=O)Nc3ccncc3)[nH]c2cc1Cl |  |  |
